In ChEMBL document CHEMBL2021813, “Semisynthetic neoclerodanes as kappa opioid receptor probes” (Bioorg Med Chem, 2012):

Key:
[1] = target: T1, Kappa-type opioid receptor (Homo sapiens, UniProt P41145); assay: Agonist activity at human recombinant kappa opioid receptor expressed in CHO cells assessed as [35S]GTP-gamma-S binding after 3 hrs by liquid scintillation counting; format: functional, cell-based
How it was run: (§1)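 hKOP-CHO membranes (50 μg protein) were incubated with 50 pM [35S]GTP-γ-S and 40 μM GDP. Final buffer was 50 mM Tris-HCl pH 7.4, 100 mM NaCl, 10 mM MgCl2, 1 mM EDTA, 1 mM DTT and 0.1% BSA. Incubation ran 3 hr at 25 °C. Nonspecific binding was set with 40 μM GTP-γ-S. Bound label was separated by vacuum filtration through GF/B and counted.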

[2] = target: T2, Mu-type opioid receptor (Homo sapiens, UniProt P35372); assay: Displacement of [3H]DAMGO from human recombinant mu opioid receptor expressed in CHO cells after 2 hrs by liquid scintillation counting; format: cell-based
How it was run: (§2)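 Membranes from CHO cells stably transfected with human DOP, MOP or KOP receptor, in 50 mM Tris-HCl pH 7.4 with a protease inhibitor cocktail. The ~2 nM [3H]radioligand was displaced by 10 drug concentrations, in triplicate, for 2 hr at 25 °C, then filtered over GF/B. Nonspecific binding was set by 20 μM levallorphan (DADLE, DAMGO) or 1 μM (−)-U69,593 (U69,593). Ki (±SD) came from full curves, n=3.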

[3] = target: T2, Mu-type opioid receptor; assay: Displacement of [3H]DAMGO from human recombinant mu opioid receptor expressed in CHO cells at 1 uM after 2 hrs by liquid scintillation counting; format: cell-based
How it was run: (§3)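 Radioligand (~2 nM) competition on human opioid receptor CHO membranes in Tris-HCl pH 7.4, 2 hr at 25 °C, with GF/B filtration and scintillation counting. Results are percent of control produced by a single test drug concentration, 1 μM or 10 μM as the line states. Nonspecific binding was set by 20 μM levallorphan (DADLE, DAMGO) or 1 μM (−)-U69,593 (U69,593).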

[4] = target: T3, Delta-type opioid receptor (Homo sapiens, UniProt P41143); assay: Displacement of [3H]DADLE from human recombinant delta opioid receptor expressed in CHO cells after 2 hrs by liquid scintillation counting; format: cell-based; how it was run: as §2
[5] = target: T3, Delta-type opioid receptor; assay: Displacement of [3H]DADLE from human recombinant delta opioid receptor expressed in CHO cells at 1 uM after 2 hrs by liquid scintillation counting; format: cell-based; how it was run: as §3
[6] = target: T1, Kappa-type opioid receptor; assay: Agonist activity at human recombinant kappa opioid receptor expressed in CHO cells assessed as [35S]GTP-gamma-S binding after 3 hrs by liquid scintillation counting relative to (-)U50488; format: functional, cell-based; how it was run: as §1
[7] = target: T1, Kappa-type opioid receptor; assay: Agonist activity at human recombinant kappa opioid receptor expressed in CHO cells assessed as calcium mobilization after 1 hrs by fluorescence analysis; format: functional, cell-based
How it was run: (§4)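 CHO cells stably expressing KOP receptor with Gαq16 were plated at 30,000 cells/well and grown overnight at 37 °C. They were loaded with Calcium 5 dye in HBSS with 20 mM HEPES, 0.25% BSA, 1% DMSO and probenecid for 1 h at 37 °C. Compounds were added at 10X after a ~17 sec baseline, and fluorescence (ex 485/em 525 nm) was read every 1.52 sec for 60 sec. EC50 and Emax are given ±SD.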

[8] = target: T1, Kappa-type opioid receptor; assay: Agonist activity at human recombinant kappa opioid receptor expressed in CHO cells assessed as calcium mobilization after 1 hrs by fluorescence analysis relative to U69593; format: functional, cell-based; how it was run: as §4
[9] = target: T3, Delta-type opioid receptor; assay: Displacement of [3H]DADLE from human recombinant delta opioid receptor expressed in CHO cells at 10 uM after 2 hrs by liquid scintillation counting; format: cell-based; how it was run: as §3
[10] = target: T1, Kappa-type opioid receptor; assay: Displacement of [3H]U69593 from human recombinant kappa opioid receptor expressed in CHO cells after 2 hrs by liquid scintillation counting; format: cell-based; how it was run: as §2
[11] = target: T2, Mu-type opioid receptor; assay: Displacement of [3H]DAMGO from human recombinant mu opioid receptor expressed in CHO cells at 10 uM after 2 hrs by liquid scintillation counting; format: cell-based; how it was run: as §3
[12] = target: T1, Kappa-type opioid receptor; assay: Partial agonist activity at human recombinant kappa opioid receptor expressed in CHO cells assessed as [35S]GTP-gamma-S binding after 3 hrs by liquid scintillation counting; format: functional, cell-based; how it was run: as §1
[13] = target: T1, Kappa-type opioid receptor; assay: Partial agonist activity at human recombinant kappa opioid receptor expressed in CHO cells assessed as [35S]GTP-gamma-S binding after 3 hrs by liquid scintillation counting relative to (-)U50488; format: functional, cell-based; how it was run: as §1

T3 sequence (P41143 whole entry): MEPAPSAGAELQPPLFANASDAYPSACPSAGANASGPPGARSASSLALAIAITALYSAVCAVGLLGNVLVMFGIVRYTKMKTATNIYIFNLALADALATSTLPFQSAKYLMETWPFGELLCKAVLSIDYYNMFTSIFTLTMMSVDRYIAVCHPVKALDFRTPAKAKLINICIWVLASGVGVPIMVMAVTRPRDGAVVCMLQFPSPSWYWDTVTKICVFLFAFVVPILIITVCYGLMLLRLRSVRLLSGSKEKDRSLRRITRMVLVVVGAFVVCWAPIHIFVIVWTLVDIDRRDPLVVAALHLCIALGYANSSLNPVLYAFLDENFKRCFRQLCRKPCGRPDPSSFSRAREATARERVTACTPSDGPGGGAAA
T2 sequence (P35372 whole entry): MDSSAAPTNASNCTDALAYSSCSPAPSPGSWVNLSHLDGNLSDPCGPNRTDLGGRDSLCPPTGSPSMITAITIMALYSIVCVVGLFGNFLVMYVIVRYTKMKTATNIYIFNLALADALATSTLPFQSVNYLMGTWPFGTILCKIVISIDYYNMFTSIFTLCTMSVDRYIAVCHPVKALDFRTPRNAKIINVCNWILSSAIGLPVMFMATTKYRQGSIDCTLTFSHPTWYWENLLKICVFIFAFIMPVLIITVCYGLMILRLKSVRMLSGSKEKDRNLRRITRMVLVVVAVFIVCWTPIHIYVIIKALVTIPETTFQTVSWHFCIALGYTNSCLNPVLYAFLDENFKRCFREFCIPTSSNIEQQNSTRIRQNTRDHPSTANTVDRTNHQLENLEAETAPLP
T1 sequence (P41145 whole entry): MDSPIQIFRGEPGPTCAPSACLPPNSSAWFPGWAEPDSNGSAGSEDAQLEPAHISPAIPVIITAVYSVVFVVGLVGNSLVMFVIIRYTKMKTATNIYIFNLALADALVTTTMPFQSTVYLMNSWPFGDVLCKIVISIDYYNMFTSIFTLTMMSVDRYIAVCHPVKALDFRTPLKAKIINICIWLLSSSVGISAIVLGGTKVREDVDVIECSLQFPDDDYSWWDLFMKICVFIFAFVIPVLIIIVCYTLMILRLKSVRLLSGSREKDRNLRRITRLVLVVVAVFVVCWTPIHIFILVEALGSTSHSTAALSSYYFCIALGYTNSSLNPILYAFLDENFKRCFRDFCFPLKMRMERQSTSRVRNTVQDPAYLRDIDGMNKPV

| SMILES | EC50 [1] | Ki [2] | Activity [3] | Ki [4] | Activity [5] | Emax [6] | EC50 [7] | Emax [8] | Activity [9] | Ki [10] | Activity [11] | EC50 [12] | Emax [13] |
| --- | --- | --- | --- | --- | --- | --- | --- | --- | --- | --- | --- | --- | --- |
| COC(=O)[C@@H]1C[C@H](OC(C)=O)C(=O)[C@H]2[C@@]1(C)CC[C@H]1C(=O)O[C@H](c3ccco3)C[C@]21C | 140 nM | > 1000 nM | 81% | > 10000 nM | 99% | 104% | 12.2 nM | 97% |  |  |  |  |  |
| COC(=O)[C@@H]1C[C@H](OC(C)=O)C(=O)[C@H]2[C@@]1(C)CC[C@H]1C(=O)O[C@H](C(=O)c3ccccc3O)C[C@]21C |  | 3600 nM |  | > 10000 nM |  |  |  |  | 94% | 500 nM |  |  |  |
| COC(=O)[C@@H]1C[C@H](OC(C)=O)C(=O)[C@H]2[C@@]1(C)CC[C@H]1C(=O)O[C@H](C(=O)c3cccs3)C[C@]21C | 1630 nM | > 10000 nM |  | > 10000 nM |  | 95% |  |  | 99% | 36 nM | 65% |  |  |
| COC(=O)[C@@H]1C[C@H](OC(C)=O)C(=O)[C@H]2[C@@]1(C)CC[C@H]1C(=O)O[C@H](C(=O)c3cccc(C(N)=O)c3)C[C@]21C | 730 nM | > 10000 nM | 84% | > 10000 nM | 52% | 92% | 75.4 nM | 97% |  | 40 nM |  |  |  |
| COC(=O)[C@@H]1C[C@H](OC(C)=O)C(=O)[C@H]2[C@@]1(C)CC[C@H]1C(=O)O[C@H](C(=O)c3cc4ccccc4s3)C[C@]21C |  | > 10000 nM |  | > 10000 nM |  |  |  |  | 95% | 9210 nM | 58% |  |  |
| COC(=O)[C@@H]1C[C@H](OC(C)=O)C(=O)[C@H]2[C@@]1(C)CC[C@H]1C(=O)O[C@H](C(=O)c3csc4ccccc34)C[C@]21C |  | > 1000 nM | 60% | > 1000 nM | 56% |  |  |  |  | > 10000 nM |  |  |  |
| COC(=O)[C@@H]1C[C@H](OC(C)=O)C(=O)[C@H]2[C@@]1(C)CC[C@H]1C(=O)O[C@H](C(=O)c3cccc(C#N)c3)C[C@]21C |  | > 1000 nM | 61% | > 10000 nM | 68% |  |  |  |  | 220 nM |  |  |  |
| COC(=O)[C@@H]1C[C@H](OC(C)=O)C(=O)[C@H]2[C@@]1(C)CC[C@H]1C(=O)O[C@H](C(=O)c3ccccc3OC)C[C@]21C |  | > 10000 nM |  | > 10000 nM | 87% |  |  |  |  | 1070 nM | 53% |  |  |
| COC(=O)[C@@H]1C[C@H](OC(C)=O)C(=O)[C@H]2[C@@]1(C)CC[C@H]1C(=O)O[C@H](C(=O)c3ccc(O)cc3)C[C@]21C |  | > 10000 nM |  | > 10000 nM |  |  |  |  | 100% | 8470 nM | 93% |  |  |
| COC(=O)[C@@H]1C[C@H](OC(C)=O)C(=O)[C@H]2[C@@]1(C)CC[C@H]1C(=O)O[C@H](/C=C/c3ccoc3)C[C@]21C |  | > 10000 nM |  | > 10000 nM |  |  |  |  | 66% | 1120 nM | 78% |  |  |
| COC(=O)[C@@H]1C[C@H](OC(C)=O)C(=O)[C@H]2[C@@]1(C)CC[C@H]1C(=O)O[C@H](C(=O)c3ccccc3)C[C@]21C |  | 1490 nM |  | > 10000 nM |  |  |  |  | 100% | 70 nM |  | 2280 nM | 74% |
| COC(=O)[C@@H]1C[C@H](OC(C)=O)C(=O)[C@H]2[C@@]1(C)CC[C@H]1C(=O)O[C@H](C(=O)c3cccc(C(F)(F)F)c3)C[C@]21C |  | 3400 nM |  | > 1000 nM | 46% |  |  |  |  | 2260 nM |  |  |  |
